Shown are actives, neighbours in structure and some others; about 2.3% of the full set was active somewhere.
TRPC4 potent: allosteric potentiators of mouse TRPC4 channel. 310,000 tested, 0.42% active. HEK293 TRPC4beta/mu-opioid, DAMGO EC20, Fluo-4 Ca2+ flux; active compounds read high. Q9QUQ5. B-score at 10 µM. AID 2227;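 active = B-score of calcium response area above 5 SD of library B-scores, with initial fluorescence ratio within 5 SD of library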;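 note: B-score of integrated fluorescence ratio over time as area under calcium response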
Target sequence (Q9QUQ5 whole entry, looked up): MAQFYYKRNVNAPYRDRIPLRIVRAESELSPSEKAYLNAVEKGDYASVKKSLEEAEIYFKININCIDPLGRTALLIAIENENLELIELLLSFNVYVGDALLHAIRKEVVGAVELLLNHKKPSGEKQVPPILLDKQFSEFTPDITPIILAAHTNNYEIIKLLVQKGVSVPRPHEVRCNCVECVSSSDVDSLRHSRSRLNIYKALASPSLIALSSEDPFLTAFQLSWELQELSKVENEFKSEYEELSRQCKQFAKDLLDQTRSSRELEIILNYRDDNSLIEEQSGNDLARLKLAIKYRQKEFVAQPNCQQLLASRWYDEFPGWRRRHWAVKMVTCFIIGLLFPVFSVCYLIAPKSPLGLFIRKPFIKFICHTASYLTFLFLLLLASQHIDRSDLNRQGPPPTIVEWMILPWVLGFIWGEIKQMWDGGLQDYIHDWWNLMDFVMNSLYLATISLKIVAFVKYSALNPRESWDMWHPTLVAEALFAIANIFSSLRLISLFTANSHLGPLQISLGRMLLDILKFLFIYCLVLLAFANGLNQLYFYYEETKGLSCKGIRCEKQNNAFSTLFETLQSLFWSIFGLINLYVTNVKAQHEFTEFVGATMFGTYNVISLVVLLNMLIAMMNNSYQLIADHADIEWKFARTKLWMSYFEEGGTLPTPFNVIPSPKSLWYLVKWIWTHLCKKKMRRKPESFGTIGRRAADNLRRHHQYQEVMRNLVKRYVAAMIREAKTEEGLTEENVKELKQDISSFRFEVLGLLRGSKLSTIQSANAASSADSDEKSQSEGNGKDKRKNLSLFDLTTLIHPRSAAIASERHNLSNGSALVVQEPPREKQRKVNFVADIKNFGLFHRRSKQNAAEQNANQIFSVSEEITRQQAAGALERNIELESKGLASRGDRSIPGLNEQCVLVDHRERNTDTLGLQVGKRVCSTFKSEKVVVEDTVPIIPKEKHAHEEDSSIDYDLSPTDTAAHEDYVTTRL
TRPC6 act: mouse TRPC6 channel activation | Q61143 | HEK293-TRPC6 membrane potential dye fluorescence; active compounds read high | B-score at 10 µM | 310,000 tested, 0.13% active | AID 2550;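 active = B-score of the integrated fluorescence ratio above library mean plus 3 SD, and starting fluorescence ratio within library mean plus 5 SD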;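 note: higher score means more depolarization so channel activation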
TRPC6 inhibitor: mouse TRPC6 channel inhibition; 310,000 tested, 1.1% active; B-score at 10 µM; HEK293-TRPC6, membrane potential dye, ACh-evoked depolarization; active compounds read low; AID 2553;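 active = B-score under library mean minus 3 SD, initial fluorescence not abnormally high, positive integrated signal ratio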;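 note: B-score derived from integrated fluorescence ratio over the kinetic read; more negative B-score means stronger inhibition of depolarization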
TRPC4 block: inhibitors of mouse TRPC4 channel. HEK293 TRPC4beta/mu-opioid, DAMGO-evoked Fluo4 calcium flux; active compounds read low. AID 2247. 300,000 tested, 0.39% active. B-score at 10 µM;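 active = B-score over 3 SD under the library average, no early fluorescence shift, positive overall ratio signal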
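Material: HEK293 cells with stable TRPC4beta plus mu-opioid receptor expression / Probe or stimulus: DAMGO in two steps, submaximal then maximal / Compound: single concentration per test compound / Technique: kinetic Fluo4 fluorescence imaging of calcium influx / Read-out: per-well B score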
TRPC4 agonist: opens the mouse TRPC4 cation channel; HEK293 TRPC4beta/mu-opioid, Fluo4 calcium fluorescence; active compounds read high; 310,000 tested, 0.49% active; B-score at 10 µM; Q9QUQ5;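 active = B-score above 5 SD of library B-scores, and initial fluorescence ratio not above library mean plus 5 SD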;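 note: positive B-score marks a calcium rise read as TRPC4 activation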
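Incubation: 45 min room-temperature Fluo4 loading, 110 s read / System: HEK293 cells stably co-expressing mouse TRPC4beta and mu-opioid receptor / Signal: Fluo4 fluorescence, kinetic / Control set: buffer (low) and maximal DAMGO (high) / Measure: integrated baseline-normalised fluorescence ratio, converted to per-well B score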
TRPC4 sel inh 2: second selectivity test of TRPC6 inhibitors: effect on mouse TRPC4. HEK293 TRPC4/MOR, membrane potential dye fluorescence; channel activated by saturating DAMGO dose. 920 tested, 42% active. inhibition, % at 10 µM. shares compounds with TRPC6 inhibitor. AID 2776;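 active = compounds whose fluorescence signal differed from control wells by over 3 SD, either direction, in both duplicate plates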
TRPC4 spec: mouse TRPC4 off-target activity of TRPC6 inhibitors; shares compounds with TRPC6 inhibitor; HEK293 TRPC4/mu-opioid, membrane potential fluorescence; activity change, negative = inhibition, % at 10 µM; 920 tested, 61% active; AID 2777;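 active = rise or fall in signal beyond 3 SD of buffer-only wells in both replicate plates, either sign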;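 note: integrated kinetic ratio of fluorescence range over baseline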
HEK293 MPD ctr 2-1: second check of TRPC6 inhibitor effects in parental HEK293 cells; signal change vs control, % at 10 µM; parental HEK293 membrane potential dye fluorescence; maximal acetylcholine challenge after compound addition; 920 tested, 31% active; shares compounds with TRPC6 inhibitor;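 active = membrane potential signal moving either way by over 3 SD of the maximum-effect control, in both duplicate plates, meaning non-specific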
HEK293 MPD ctr-1: checks TRPC6 inhibitor effects in parental HEK293 cells | shares compounds with TRPC6 inhibitor | 920 tested, 60% active | AID 2780 | parental HEK293 membrane potential dye fluorescence | membrane potential signal change, % at 10 µM;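 active = membrane potential signal shifting up or down by more than 3 SD of buffer-only wells, on both duplicate plates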
HEK293 MPD ctr-2: parental HEK293 nonspecific activity of TRPC6 modulators. shares compounds with TRPC6 inhibitor. membrane potential dye fluorescence. membrane potential signal change, % at 10 µM. 2,400 tested, 51% active. AID 488924;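 active = membrane potential signal moves up or down beyond 5 SD from buffer-only wells, on both duplicate plates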
HEK293 MPD ctr 2-2: second counter-screen for TRPC6 modulators: effect in parental HEK293 cells | AID 488926 | 2,400 tested, 14% active | shares compounds with TRPC6 inhibitor | membrane potential dye fluorescence; after compound, maximal acetylcholine stimulation | inhibition, % at 10 µM;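 active = membrane potential signal drops by more than 5 SD from the mean control signal, in both duplicate plates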;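 note: plate controls were acetylcholine ECmax control wells for no effect and buffer only wells for full effect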
TRPC4 ctr mod: mouse TRPC4 off-target activity of TRPC6 modulators. AID 488927. HEK293 TRPC4/mu-opioid, membrane potential fluorescence. shares compounds with TRPC6 inhibitor. 2,400 tested, 69% active. percent change from control (negative = decrease, positive = increase), % at 10 µM;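 active = membrane potential signal moved up or down beyond 5 SD of buffer control wells, in both duplicate plates, actives on both sides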;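 note: plate controls were assay buffer wells for no effect and DAMGO maximal-effect wells for full effect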
TRPC4/MOR inh 2: second check of whether TRPC6 modulators also affect mouse TRPC4; shares compounds with TRPC6 inhibitor; HEK293 TRPC4/mu-opioid, membrane potential dye fluorescence; stimulated with maximal-effect DAMGO; inhibition, % at 10 µM; 2,400 tested, 55% active; AID 488928;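 active = drop in membrane potential signal beyond 5 SD of the control wells in both duplicate plates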;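 note: TRPC4 counter screen for TRPC6 hits run under conditions tuned for TRPC6 not TRPC4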
TRPC6 inh conf: confirmation of mouse TRPC6 inhibitors; shares compounds with TRPC6 inhibitor; AID 488960; 3,300 tested, 43% active; inhibition, % at 10 µM; HEK293-TRPC6, membrane potential dye, ACh-evoked depolarization;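 active = fluorescence ratio falls more than 5 SD below the full-stimulation control mean, in both duplicate runs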;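 note: integrated fluorescence ratio of peak minus minimum over baseline after agonist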
TRPC6 act confirm: confirmation of mouse TRPC6 activators; shares compounds with TRPC6 inhibitor; HEK293-TRPC6 membrane potential dye fluorescence, FDSS; activation, % at 10 µM; 2,800 tested, 11% active;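 active = ratio signal rise beyond 5 SD above unstimulated control wells' mean, seen in both duplicate runs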;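 note: plate controls were buffer EC0 wells for no effect and acetylcholine ECmax response for full effect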
An asterisk follows results filed as active.

For CN(CCCNC(=O)c1cccn2c(=O)c3ccccc3nc12)Cc1ccccc1 the results were TRPC4 potent inactive, TRPC6 act inactive, TRPC6 inhibitor -6.3*, TRPC4 block inactive, TRPC4 agonist inactive, HEK293 MPD ctr-2 -136%*, HEK293 MPD ctr 2-2 inactive, TRPC4 ctr mod -32%*, TRPC4/MOR inh 2 62%*, TRPC6 inh conf 46%* and TRPC6 act confirm inactive.
Screening CN(CC1CCCO1)S(=O)(=O)c1ccc(C(=O)Nc2ccc(S(N)(=O)=O)cc2)cc1 (stereo not drawn) returned TRPC4 potent inactive, TRPC6 act inactive, TRPC6 inhibitor inactive, TRPC4 block inactive and TRPC4 agonist inactive.
COc1ccc(CN2C(=O)CCCc3ccccc32)cc1 was read as TRPC4 potent inactive, TRPC6 act inactive, TRPC6 inhibitor -5.7*, TRPC4 block inactive, TRPC4 agonist inactive, HEK293 MPD ctr-2 inactive, HEK293 MPD ctr 2-2 inactive, TRPC4 ctr mod inactive, TRPC4/MOR inh 2 inactive, TRPC6 inh conf inactive and TRPC6 act confirm inactive.
`Cc1cc(NC(=O)CCC(=O)N(C2CC2)C2(C(=O)NC3CCCC3)CCC(C)CC2)no1` (stereo not drawn) gave TRPC4 potent inactive, TRPC6 act inactive, TRPC6 inhibitor -5.1*, TRPC4 block inactive, TRPC4 agonist inactive, HEK293 MPD ctr-2 inactive, HEK293 MPD ctr 2-2 inactive, TRPC4 ctr mod 18%*, TRPC4/MOR inh 2 inactive and TRPC6 inh conf inactive.
Screening Cc1nn(-c2cc(C(F)(F)F)ccc2Cl)c2nc(C(F)(F)F)[nH]c(=O)c12 returned TRPC4 potent inactive, TRPC6 act inactive, TRPC6 inhibitor inactive, TRPC4 block inactive and TRPC4 agonist inactive.
CCN(CC)S(=O)(=O)c1ccc(C(=O)NCc2n[nH]c(=S)n2-c2ccc(Cl)c(Cl)c2)cc1 was read as TRPC4 potent inactive, TRPC6 act inactive, TRPC6 inhibitor inactive, TRPC4 block inactive and TRPC4 agonist inactive.
Screening Oc1[nH]c2ccc(Br)cc2c1N=NC(=S)NCC1CCCO1 (stereo not drawn) returned TRPC4 potent inactive, TRPC6 act inactive, TRPC6 inhibitor -8.8*, TRPC4 block inactive, TRPC4 agonist inactive, TRPC4 sel inh 2 inactive, TRPC4 spec inactive, HEK293 MPD ctr 2-1 inactive, HEK293 MPD ctr-1 inactive, TRPC6 inh conf inactive and TRPC6 act confirm inactive.
For COc1ccc(C(=O)NCCCCNC(=O)c2ccc(OC)c(OC)c2)cc1OC the results were TRPC4 potent inactive, TRPC6 act inactive, TRPC6 inhibitor inactive, TRPC4 block inactive and TRPC4 agonist inactive.
Screening O=C(COc1ccc2c3c(c(=O)oc2c1)CCC3)NCc1ccccn1 returned TRPC4 potent inactive, TRPC6 act inactive, TRPC6 inhibitor -6.1*, TRPC4 block inactive, TRPC4 agonist inactive, HEK293 MPD ctr-2 inactive, HEK293 MPD ctr 2-2 inactive, TRPC4 ctr mod inactive, TRPC4/MOR inh 2 inactive, TRPC6 inh conf inactive and TRPC6 act confirm inactive.
For CCOC(=O)C1=C(N)OC2=C(C(=O)CC(C)(C)C2)C1c1cc(CSc2nnnn2C)cs1 (stereo not drawn) the results were TRPC4 potent inactive, TRPC6 act inactive, TRPC6 inhibitor inactive, TRPC4 block inactive and TRPC4 agonist inactive.
For Cn1c(=O)n(C)c2cc(NC(=O)CCc3ccccc3)c(Br)cc21 the results were TRPC4 potent inactive, TRPC6 act inactive, TRPC6 inhibitor inactive, TRPC4 block inactive and TRPC4 agonist inactive.
Cn1c(CCN2CCCCC2)nc2cc([N+](=O)[O-])ccc21 was read as TRPC4 potent inactive, TRPC6 act inactive, TRPC6 inhibitor -5.8*, TRPC4 block inactive, TRPC4 agonist inactive, HEK293 MPD ctr-2 -200%*, HEK293 MPD ctr 2-2 inactive, TRPC4 ctr mod -32%*, TRPC4/MOR inh 2 38%*, TRPC6 inh conf inactive and TRPC6 act confirm inactive.
COc1cccc(CNC(=O)CCC2CCCN(c3cc(C)nc(N4CCCC4)n3)C2)c1 (stereo not drawn) was read as TRPC4 potent inactive, TRPC6 act inactive, TRPC6 inhibitor -6.1*, TRPC4 block inactive, TRPC4 agonist inactive, HEK293 MPD ctr-2 inactive, HEK293 MPD ctr 2-2 inactive, TRPC4 ctr mod -9.0%*, TRPC4/MOR inh 2 43%*, TRPC6 inh conf 48%* and TRPC6 act confirm inactive.
CCC(C)(C)NC(=O)C(c1ccc(OC)cc1)N(C(=O)CCC(=O)Nc1cc(C)on1)C(C)(C)C (stereo not drawn) was read as TRPC4 potent inactive, TRPC6 act inactive, TRPC6 inhibitor inactive, TRPC4 block inactive and TRPC4 agonist inactive.
CCN(CC)c1nc2ccccc2c(N)c1-c1ccccc1 was read as TRPC4 potent inactive, TRPC6 act inactive, TRPC6 inhibitor -6.9*, TRPC4 block -7*, TRPC4 agonist inactive, TRPC4 sel inh 2 42%*, TRPC4 spec 14%*, HEK293 MPD ctr 2-1 inactive, HEK293 MPD ctr-1 9.3%*, TRPC6 inh conf inactive and TRPC6 act confirm inactive.
